Source: ChEMBL document CHEMBL4138161, “Discovery of simplified sampangine derivatives as novel fungal biofilm inhibitors” (Eur J Med Chem, 2018)
In brackets after ≈: the same amount, converted by molar mass. Activity calls are given as the source filed them. No cut-off for these calls is given here.

Experiments:
Nakaseomyces glabratus = test: Antifungal activity against Candida glabrata 537 after 24 hrs by spectrophotometric analysis; type: functional; conditions: Nakaseomyces glabratus, 537, 24 h
How it was run: (§1)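 Broth microdilution in RPMI 1640, inoculum 5×10^3 CFU/mL, compounds from 6.4 mg/mL DMSO stocks, 35 ℃ for 24 h. Growth read as OD600; MIC80 taken as lowest concentration giving 80% growth inhibition. Triplicate.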

Trichophyton rubrum = test: Antifungal activity against Trichophyton rubrum Cmccftla after 24 hrs by spectrophotometric analysis; type: functional; how it was run: as §1
Candida albicans [1] = test: Antifungal activity against Candida albicans SC5314 after 24 hrs by spectrophotometric analysis; type: functional; conditions: SC5314, 24 h; how it was run: as §1
Nannizzia gypsea = test: Antifungal activity against Microsporum gypseum Cmccfmza after 24 hrs by spectrophotometric analysis; type: functional; how it was run: as §1
Candida parapsilosis = test: Antifungal activity against Candida parapsilosis 22019 after 24 hrs by spectrophotometric analysis; type: functional; conditions: Lodderomyces parapsilosis, 22019, 24 h; how it was run: as §1
Aspergillus fumigatus = test: Antifungal activity against Aspergillus fumigatus 07544 after 24 hrs by spectrophotometric analysis; type: functional; conditions: Aspergillus fumigatus, 07544, 24 h; how it was run: as §1
Cryptococcus neoformans = test: Antifungal activity against Cryptococcus neoformans 32609 after 24 hrs by spectrophotometric analysis; type: functional; conditions: Cryptococcus neoformans, 32609, 24 h; how it was run: as §1
Candida albicans [2] = test: Antibiofilm activity against Candida albicans SC5314 assessed inhibition of yeast-to-hypha morphological transition at 0.2 to 2 ug/ml after 3 hrs; type: functional, organism-based
How it was run: (§2)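 Yeast-to-hypha transition in YPD with 10% (v/v) FBS across compound concentrations; cell morphology photographed after 3 h at 37°C.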

Candida albicans [3] = test: Antibiofilm activity against Candida albicans SC5314 assessed inhibition of yeast-to-hypha morphological transition at 0.5 ug/ml after 3 hrs; type: functional, organism-based; how it was run: as §2
Candida albicans [4] = test: Antifungal activity against Candida albicans SC5314 after 48 hrs by spectrophotometric analysis; type: functional; conditions: SC5314, 48 h
Candida albicans [5] = test: Antifungal activity against Candida albicans infected in Sprague-Dawley rat vaginal infection model assessed as reduction in vaginal fungal burden at 1 mg/kg, administered intravaginally on day 1 to day 3 post fungal inoculation measured on day 4; type: functional, organism-based
How it was run: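 Ovariectomized rats inoculated intravaginally with 0.1 mL of 1×10^7 CFU/mL C. albicans on days 10, 11 and 12 after surgery. Compound in saline with 1% DMSO (2, 4, 8 mg/mL) given intravaginally on days 1–3 post-inoculation. On day 4, 100 µL vaginal fluid plated on chloramphenicol SDA agar for CFU counts.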

Candida albicans [6] = test: Antifungal activity against fluconazole-resistant Candida albicans clinical isolate 1010 after 24 hrs by spectrophotometric analysis; type: functional; conditions: isolate 1010, 24 h
How it was run: (§3)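 Broth microdilution (MIC80) against fluconazole-resistant clinical C. albicans isolates from a Shanghai hospital. Strains were grown in YPD at 30 ℃. Compounds came from 6.4 mg/mL DMSO stocks and were tested over a concentration series on 5×10^3 CFU/mL inoculum in RPMI 1640 at 35 ℃ for 24 h. OD600 was read; MIC80 is the lowest concentration giving 80% growth inhibition. Done in triplicate.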

Candida albicans [7] = test: Antifungal activity against fluconazole-resistant Candida albicans isolate Chang7 clinical isolate after 24 hrs by spectrophotometric analysis; type: functional; conditions: isolate Chang7, 24 h; how it was run: as §3
Candida albicans [8] = test: Antifungal activity against fluconazole-resistant Candida albicans clinical isolate 103 after 24 hrs by spectrophotometric analysis; type: functional; conditions: isolate 103, 24 h; how it was run: as §3
Candida albicans [9] = test: Antibiofilm activity against Candida albicans assessed inhibition of biofilm formation at 1024 ug/ml; type: functional
Candida albicans [10] = test: Antifungal activity against fluconazole-resistant Candida albicans isolate J38 clinical isolate after 24 hrs by spectrophotometric analysis; type: functional; conditions: isolate J38, 24 h; how it was run: as §3
Candida albicans [11] = test: Antifungal activity against fluconazole-resistant Candida albicans clinical isolate 032 after 24 hrs by spectrophotometric analysis; type: functional; conditions: isolate 032, 24 h; how it was run: as §3

SMILES | MIC80 (Nakaseomyces glabratus) [µg/mL] | MIC80 (Trichophyton rubrum) [µg/mL] | MIC80 (Candida albicans [1]) [µg/mL] | MIC80 (Nannizzia gypsea) [µg/mL] | MIC80 (Candida parapsilosis) [µg/mL] | MIC80 (Aspergillus fumigatus) [µg/mL] | MIC80 (Cryptococcus neoformans) [µg/mL] | inhibition (Candida albicans [2]) | Activity (Candida albicans [3]) | MIC80 (Candida albicans [4]) [µg/mL] | Activity (Candida albicans [5]) | MIC80 (Candida albicans [6]) [µg/mL] | MIC80 (Candida albicans [7]) [µg/mL] | MIC80 (Candida albicans [8]) [µg/mL] | inhibition at 1024 µg/mL (Candida albicans [9]) [%] | MIC80 (Candida albicans [10]) [µg/mL] | MIC80 (Candida albicans [11]) [µg/mL]
CN(C)c1ccc(-c2ccnc3c2C(=O)c2sc([N+](=O)[O-])cc2C3=O)cc1 | > 64 | 4 (≈ 10.5 µM) | 32 (≈ 84.3 µM) | 16 (≈ 42.2 µM) | 32 (≈ 84.3 µM) | > 64 | 16 (≈ 42.2 µM) |  |  |  |  |  |  |  |  |  | 
Cc1ccnc2c1C(=O)C1=C(OC(C)(C)C1)C2=O | 16 (≈ 65.8 µM) | 64 (≈ 263 µM) | > 64 | > 64 | > 64 | 64 (≈ 263 µM) | > 64 |  |  |  |  |  |  |  |  |  | 
CCOC(=O)c1ccnc2c1C(=O)c1sc([N+](=O)[O-])cc1C2=O | 4 (≈ 12 µM) | 1 (≈ 3.01 µM) | 2 (≈ 6.02 µM) | 4 (≈ 12 µM) | 4 (≈ 12 µM) | 8 (≈ 24.1 µM) | 4 (≈ 12 µM) |  |  |  |  |  |  |  |  |  | 
CC(C)(C)OC(=O)N1CCC(c2ccnc3c2C(=O)c2sc([N+](=O)[O-])cc2C3=O)CC1 | > 64 | 8 (≈ 18 µM) | 32 (≈ 72.2 µM) | 16 (≈ 36.1 µM) | > 64 | > 64 | 8 (≈ 18 µM) |  |  |  |  |  |  |  |  |  | 
CCC(C)n1ncn(-c2ccc(N3CCN(c4ccc(OCC5COC(Cn6cncn6)(c6ccc(Cl)cc6Cl)O5)cc4)CC3)cc2)c1=O (centres undefined) [ITRACONAZOLE] | 1 (≈ 1.42 µM) | 4 (≈ 5.67 µM) | 8 (≈ 11.3 µM) | 4 (≈ 5.67 µM) | 8 (≈ 11.3 µM) | 8 (≈ 11.3 µM) | 4 (≈ 5.67 µM) |  |  |  |  |  |  |  |  |  | 
Cc1ccnc2c1C(=O)c1scc(N)c1C2=O | > 64 | > 64 | 32 (≈ 131 µM) | > 64 | > 64 | > 64 | > 64 |  |  |  |  |  |  |  |  |  | 
CC(c1ccccc1)c1ccnc2c1C(=O)c1sc([N+](=O)[O-])cc1C2=O (centres undefined) | 8 (≈ 22 µM) | 1 (≈ 2.74 µM) | 4 (≈ 11 µM) | 1 (≈ 2.74 µM) | 4 (≈ 11 µM) | 4 (≈ 11 µM) | 0.5 (≈ 1.37 µM) |  |  |  |  |  |  |  |  |  | 
Cc1ccnc2c1[C@H](O)c1sc([N+](=O)[O-])cc1[C@H]2O (relative stereo) | > 64 | > 64 | > 64 | > 64 | > 64 | > 64 | > 64 |  |  |  |  |  |  |  |  |  | 
Cc1cnc2c(c1)C(=O)c1sc([N+](=O)[O-])cc1C2=O | 1 (≈ 3.65 µM) | 1 (≈ 3.65 µM) | 0.5 (≈ 1.82 µM) | 0.5 (≈ 1.82 µM) | 1 (≈ 3.65 µM) | 2 (≈ 7.29 µM) | 0.5 (≈ 1.82 µM) | inactive | Active | 0.5 (≈ 1.82 µM) |  |  |  |  |  |  | 
CCc1cnc2c(c1)C(=O)c1sc([N+](=O)[O-])cc1C2=O | 1 (≈ 3.47 µM) | 0.5 (≈ 1.73 µM) | 0.5 (≈ 1.73 µM) | 0.25 (≈ 0.867 µM) | 1 (≈ 3.47 µM) | 2 (≈ 6.94 µM) | 0.25 (≈ 0.867 µM) |  |  |  |  |  |  |  |  |  | 
O=Cc1ccnc2c1C(=O)c1sc([N+](=O)[O-])cc1C2=O | 0.125 (≈ 0.434 µM) | 1 (≈ 3.47 µM) | 4 (≈ 13.9 µM) | 2 (≈ 6.94 µM) | 8 (≈ 27.8 µM) | 16 (≈ 55.5 µM) | 8 (≈ 27.8 µM) |  |  |  |  |  |  |  |  |  | 
Cc1ccc(C(C)c2ccnc3c2C(=O)c2sc([N+](=O)[O-])cc2C3=O)o1 (centres undefined) | > 64 | 1 (≈ 2.71 µM) | > 64 | 1 (≈ 2.71 µM) | > 64 | 32 (≈ 86.9 µM) | 0.25 (≈ 0.679 µM) |  |  |  |  |  |  |  |  |  | 
CC(C)(C)OC(=O)/C=C\c1ccnc2c1C(=O)c1sc([N+](=O)[O-])cc1C2=O | > 64 | 4 (≈ 10.4 µM) | 32 (≈ 82.8 µM) | 4 (≈ 10.4 µM) | > 64 | > 64 | 4 (≈ 10.4 µM) |  |  |  |  |  |  |  |  |  | 
CC(C)(C)c1cnc2c(c1)C(=O)c1sc([N+](=O)[O-])cc1C2=O | 4 (≈ 12.6 µM) | 1 (≈ 3.16 µM) | 2 (≈ 6.32 µM) | 1 (≈ 3.16 µM) | 4 (≈ 12.6 µM) | 4 (≈ 12.6 µM) | 1 (≈ 3.16 µM) |  |  |  |  |  |  |  |  |  | 
Cc1cnc2c(c1C)C(=O)c1sc([N+](=O)[O-])cc1C2=O | 1 (≈ 3.47 µM) | 0.5 (≈ 1.73 µM) | 0.25 (≈ 0.867 µM) | 1 (≈ 3.47 µM) | 0.5 (≈ 1.73 µM) | 1 (≈ 3.47 µM) | 0.5 (≈ 1.73 µM) | inactive | Active | 4 (≈ 13.9 µM) |  |  |  |  |  |  | 
Cc1ccnc2c1C(=O)c1sccc1C2=O | 8 (≈ 34.9 µM) | 4 (≈ 17.4 µM) | 16 (≈ 69.8 µM) | > 64 | > 64 | 16 (≈ 69.8 µM) | 16 (≈ 69.8 µM) |  |  |  |  |  |  |  |  |  | 
CC(C)(C)OC(=O)/C=C/c1ccnc2c1C(=O)c1sc([N+](=O)[O-])cc1C2=O | > 64 | 8 (≈ 20.7 µM) | 16 (≈ 41.4 µM) | 4 (≈ 10.4 µM) | 32 (≈ 82.8 µM) | 32 (≈ 82.8 µM) | 4 (≈ 10.4 µM) |  |  |  |  |  |  |  |  |  | 
Cc1ccnc2c1C(=O)c1cn(C)cc1C2=O | > 64 | 64 (≈ 283 µM) | > 64 | > 64 | > 64 | > 64 | > 64 |  |  |  |  |  |  |  |  |  | 
CC(C)c1cnc2c(c1)C(=O)c1sc([N+](=O)[O-])cc1C2=O | 4 (≈ 13.2 µM) | 1 (≈ 3.31 µM) | 2 (≈ 6.62 µM) | 1 (≈ 3.31 µM) | 4 (≈ 13.2 µM) | 4 (≈ 13.2 µM) | 0.5 (≈ 1.65 µM) |  |  |  |  |  |  |  |  |  | 
OC(Cn1cncn1)(Cn1cncn1)c1ccc(F)cc1F [FLUCONAZOLE] | 2 (≈ 6.53 µM) | 4 (≈ 13.1 µM) | 0.25 (≈ 0.816 µM) | 32 (≈ 104 µM) | 2 (≈ 6.53 µM) | > 64 | 1 (≈ 3.27 µM) |  |  |  | Active | > 64 | 2 (≈ 6.53 µM) | > 64 | 60 | > 64 | > 64
Cc1cc[n+]([O-])c2c1C(=O)c1sc([N+](=O)[O-])cc1C2=O | 64 (≈ 220 µM) | 8 (≈ 27.6 µM) | 8 (≈ 27.6 µM) | 4 (≈ 13.8 µM) | 32 (≈ 110 µM) | > 64 | 4 (≈ 13.8 µM) |  |  |  |  |  |  |  |  |  | 
CCCc1cnc2c(c1)C(=O)c1sc([N+](=O)[O-])cc1C2=O | 4 (≈ 13.2 µM) | 1 (≈ 3.31 µM) | 2 (≈ 6.62 µM) | 1 (≈ 3.31 µM) | 4 (≈ 13.2 µM) | 4 (≈ 13.2 µM) | 0.5 (≈ 1.65 µM) |  |  |  |  |  |  |  |  |  | 
Cc1ccnc2c1C(=O)c1occc1C2=O | > 64 | > 64 | > 64 | > 64 | > 64 | > 64 | 64 (≈ 300 µM) |  |  |  |  |  |  |  |  |  | 
